Data from ChEMBL document CHEMBL1129950, “Structural requirements for binding of anandamide-type compounds to the brain cannabinoid receptor” (J Med Chem, 1997).
pKi: −log10 of the molar value.

Legend:
Cannabinoid receptor 1 [1] = biological target: T1, Cannabinoid receptor 1 (Homo sapiens, UniProt P21554); test: Binding affinity against the cannabinoid receptor
In short: (§1)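 Whole rat brain synaptosomal membranes (2.4-3.8 µg protein) were competed against 38-48 fmol [3H]HU-243. Drug was serially diluted in 5 mg/mL fatty-acid-free BSA. Final 1 mL held 45 mM Tris-HCl, 2.7 mM MgCl2, 0.9 mM EDTA and 0.58 mg BSA. Incubation was 30 °C, 90 min. Bound ligand was separated by centrifugation, and pellet tips were scintillation-counted. Ki came from displacement.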

Cannabinoid receptor 1 [2] = biological target: Cannabinoid receptor 1 (Rattus norvegicus, UniProt P20272); test: In vitro binding affinity was determined against rat brain Cannabinoid receptor 1; details: for pKi: read-out: Ki
In short: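 Drug was serially diluted in 5 mg/mL fatty-acid-free BSA. Final 1 mL held 45 mM Tris-HCl, 2.7 mM MgCl2, 0.9 mM EDTA and 0.58 mg BSA. Incubation was 30 °C, 90 min. Bound ligand was separated by centrifugation, and pellet tips were scintillation-counted. Ki came from displacement.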

Cannabinoid receptor 1 [3] = biological target: T1, Cannabinoid receptor 1; test: Binding affinity against the Cannabinoid receptor 1 in the presence of PMSF (experiment 2)
Cannabinoid receptor 1 [4] = biological target: T1, Cannabinoid receptor 1; test: Binding affinity against the cannabinoid receptor (expt 1); in short: as §1
Cannabinoid receptor 1 [5] = biological target: T1, Cannabinoid receptor 1; test: Binding affinity against the cannabinoid receptor in the presence of PMSF (expt 1)
Cannabinoid receptor 1 [6] = biological target: T1, Cannabinoid receptor 1; test: Binding affinity against the cannabinoid receptor in the presence of PMSF (expt 3)
Cannabinoid receptor 1 [7] = biological target: T1, Cannabinoid receptor 1; test: Binding affinity against the cannabinoid receptor in the presence of PMSF
Cannabinoid receptor 1 [8] = biological target: T1, Cannabinoid receptor 1; test: Binding affinity against the cannabinoid receptor in the presence of PMSF (experiment 2)
Cannabinoid receptor 1 [9] = biological target: T1, Cannabinoid receptor 1; test: Binding affinity against the cloned human Cannabinoid receptor 1
Cannabinoid receptor 1 [10] = biological target: T1, Cannabinoid receptor 1; test: Binding affinity against the cloned human Cannabinoid receptor 1; no activity

Cannabinoid receptor 1 (Rattus norvegicus, UniProt P20272), sequence (P20272 whole entry): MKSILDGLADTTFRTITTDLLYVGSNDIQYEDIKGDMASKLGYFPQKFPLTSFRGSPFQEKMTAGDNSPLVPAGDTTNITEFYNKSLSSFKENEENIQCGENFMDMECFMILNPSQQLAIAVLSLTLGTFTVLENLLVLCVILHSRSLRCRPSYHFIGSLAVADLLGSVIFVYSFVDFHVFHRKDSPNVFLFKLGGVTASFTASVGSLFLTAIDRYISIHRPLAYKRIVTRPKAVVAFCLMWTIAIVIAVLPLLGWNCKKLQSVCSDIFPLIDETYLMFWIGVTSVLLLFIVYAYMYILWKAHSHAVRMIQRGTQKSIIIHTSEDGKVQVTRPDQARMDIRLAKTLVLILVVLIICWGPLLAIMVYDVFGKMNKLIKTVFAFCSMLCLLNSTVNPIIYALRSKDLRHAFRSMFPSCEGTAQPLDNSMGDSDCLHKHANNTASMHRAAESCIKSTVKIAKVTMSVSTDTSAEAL
T1 sequence (P21554 whole entry): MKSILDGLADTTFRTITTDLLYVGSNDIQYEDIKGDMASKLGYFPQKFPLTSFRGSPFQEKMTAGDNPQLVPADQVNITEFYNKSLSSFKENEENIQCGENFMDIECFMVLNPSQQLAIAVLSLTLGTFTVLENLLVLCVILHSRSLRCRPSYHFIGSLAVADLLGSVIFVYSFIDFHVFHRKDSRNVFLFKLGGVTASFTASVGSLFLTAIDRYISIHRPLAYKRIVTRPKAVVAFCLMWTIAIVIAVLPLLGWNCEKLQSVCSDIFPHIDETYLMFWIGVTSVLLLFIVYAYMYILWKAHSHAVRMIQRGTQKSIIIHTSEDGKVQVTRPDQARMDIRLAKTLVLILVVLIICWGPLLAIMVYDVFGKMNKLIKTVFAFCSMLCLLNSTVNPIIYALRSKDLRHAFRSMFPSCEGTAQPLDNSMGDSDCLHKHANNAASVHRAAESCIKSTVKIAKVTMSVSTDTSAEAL

| Structure (SMILES) | pKi (Cannabinoid receptor 1 [2]) | other results |
| --- | --- | --- |
| CCCCC/C=C\C/C=C\C/C=C\CCCCCCC(=O)NCCO | – | pKi (Cannabinoid receptor 1 [1]): 6.22 |
| CCCCC/C=C\C/C=C\CCCCCCCCCC(=O)NCCO | 5.82 | – |
| CCCCC/C=C\C/C=C\C/C=C\C/C=C\CCCC(=O)N(C)CCO | < 5.00 | pKi (Cannabinoid receptor 1 [3]): 5.30; pKi (Cannabinoid receptor 1 [4]): 5.28 |
| CCCCC/C=C\C/C=C\C/C=C\C/C=C\CCCC(=O)NC(C)(C)C | 6.86 | – |
| CCCCC/C=C\C/C=C\C/C=C\C/C=C\CCCC(=O)N[C@@H](C)CC | 6.42 | – |
| CCCCC/C=C\C/C=C\C/C=C\C/C=C\CCCC(=O)NCCCC | 6.63 | pKi (Cannabinoid receptor 1 [1]): 7.52 |
| CCCCC/C=C\C/C=C\C/C=C\C/C=C\CCCC(=O)N(C)C | < 6.00 | – |
| CCCCC/C=C\C/C=C\C/C=C\C/C=C\CCCC(=O)NC | 7.22 | – |
| CCCCC/C=C\C/C=C\C/C=C\C/C=C\CCCC(=O)N(CC)CC | < 6.00 | – |
| CC/C=C/C/C=C\C/C=C\C/C=C\CCCCC(=O)NCCO | < 6.00 | – |
| CCCCC/C=C\C/C=C\C/C=C\C/C=C\CCCC(=O)N(CCC)CCO | < 5.00 | – |
| CCCCC/C=C\C/C=C\C/C=C\C/C=C\CCC(C)C(=O)NCCO (configuration not stated) | – | pKi (Cannabinoid receptor 1 [5]): 7.28; pKi (Cannabinoid receptor 1 [6]): 7.28 |
| CCCCC/C=C\C/C=C\C/C=C\C/C=C\CCCC(=O)NCCC(C)C | 6.24 | pKi (Cannabinoid receptor 1 [7]): 5.73 |
| CCCCC/C=C\C/C=C\C/C=C\C/C=C\CCC(C)C(=O)NCCC (configuration not stated) | 8.13 | – |
| CCCCC/C=C\C/C=C\C/C=C\C/C=C\CCCC(=O)NCCN(CC)CC | < 6.00 | – |
| CCCCC/C=C\C/C=C\C/C=C\C/C=C\CCCC(=O)NCCOP(=O)(O)O | 6.72 | – |
| CCCCC/C=C\C/C=C\C/C=C\C/C=C\CCCC(=O)NC(C)(C)CC | 6.35 | – |
| CC/C=C/C/C=C\C/C=C\CCCCCCCCCC(=O)NCCO | < 5.00 | – |
| CC/C=C/C/C=C\C/C=C\CCCCCCCC(=O)NCCO | – | Ki (Cannabinoid receptor 1 [2]): Not Active |
| CCCCC/C=C\C/C=C\C/C=C\C/C=C\CCC(C)(C)C(=O)NCCC | 8.16 | – |
| CCCCCC#CCC#CCC#CCC#CCCCC(=O)NCCO | – | Ki (Cannabinoid receptor 1 [2]): Not Active |
| CCCCCCCC/C=C\CCCCCCCCCC(=O)NCCO | < 6.00 | pKi (Cannabinoid receptor 1 [8]): < 5.00 |
| CCCCC/C=C\C/C=C\C/C=C\C/C=C\CCCC(=O)NC(CO)C(=O)O (configuration not stated) | < 5.00 | – |

| Structure (SMILES) | pKi (Cannabinoid receptor 1 [2]) | other results |
| --- | --- | --- |
| CCCCC/C=C\C/C=C\C/C=C\C/C=C\CCC(C)C(=O)NC(C)C (configuration not stated) | 8.08 | – |
| CC/C=C/C/C=C\C/C=C\C/C=C\C/C=C\C/C=C/CCC(=O)NCCO | – | pKi (Cannabinoid receptor 1 [9]): 4.91 |
| CC/C=C/C/C=C\C/C=C\C/C=C\C/C=C/CCCC(=O)NCCO | 6.79 | pKi (Cannabinoid receptor 1 [8]): 5.83 |
| CCCCC/C=C\C/C=C\C/C=C\C/C=C\CCCC(=O)N(CC)CCO | < 5.00 | – |
| CCCCC/C=C\C/C=C\C/C=C\C/C=C\CCCC(=O)NC(C)(C)CO | 6.79 | – |
| CCCCC/C=C\C/C=C\C/C=C\C/C=C\CCCC(=O)NC(C)C | 7.87 | – |
| CCCCC/C=C\C/C=C\C/C=C\C/C=C\CCC(C)(C)C(=O)N[C@H](C)CO | 7.51 | – |
| CCCCC/C=C\C/C=C\C/C=C\C/C=C\CCC(C)(C)C(=O)NC[C@H](C)O | 7.33 | – |
| CCCCC/C=C\C/C=C\C/C=C\C/C=C\CCC(C)(C)C(=O)N[C@@H](C)CO | 6.72 | – |
| CCCCC/C=C\C/C=C\C/C=C\C/C=C\CCCC(=O)NO | < 6.00 | – |
| CCCCC/C=C\C/C=C\C/C=C\C/C=C\CCCC(=O)NCCCO | – | pKi (Cannabinoid receptor 1 [1]): 7.89; pKi (Cannabinoid receptor 1 [7]): 6.72; pKi (Cannabinoid receptor 1 [9]): 6.44 |
| CCCCC/C=C\C/C=C\C/C=C\C/C=C\CCCC(=O)NCCCCC | < 6.00 | – |
| CCCCC/C=C\C/C=C\C/C=C\C/C=C\CCCC(=O)N[C@H](C)CC | 6.62 | – |
| CCCCC/C=C\C/C=C\C/C=C\C/C=C\CCCC(=O)NC(C)C(O)c1ccccc1 (configuration not stated) | < 6.00 | – |
| CCCCC/C=C\C/C=C\C/C=C\C/C=C\CCC(C)(C)C(=O)NCCO | 7.59 | pKi (Cannabinoid receptor 1 [1]): 7.39; pKi (Cannabinoid receptor 1 [5]): 7.33; pKi (Cannabinoid receptor 1 [8]): 7.33 |
| CCCCC/C=C\C/C=C\C/C=C\C/C=C\CCC(C)(C)C(=O)NC(C)C | 8.14 | – |
| CCCCC/C=C\C/C=C\C/C=C\C/C=C\CCCC(=O)NCCC | 7.93 | pKi (Cannabinoid receptor 1 [1]): 8.14 |
| CCCCC/C=C\C/C=C\C/C=C\C/C=C\CCCC(=O)NCCOC | 7.07 | pKi (Cannabinoid receptor 1 [1]): 6.19; pKi (Cannabinoid receptor 1 [7]): 5.74 |
| CCCCC/C=C\C/C=C\CCCCCCCC(=O)NCCO (stereo in doubt; 37) [LINOLEOYLETHANOLAMIDE] | – | pKi (Cannabinoid receptor 1 [9]): < 4.38 |
| CCCCC/C=C\C/C=C\C/C=C\C/C=C\CCCC(N)=O [ARACHIDONAMIDE] | < 6.00 | pKi (Cannabinoid receptor 1 [9]): 5.02 |
| CCCCC/C=C\C/C=C\C/C=C\C/C=C\CCCC(=O)NCC(=O)O [ARACHIDONOYL GLYCINE] | < 5.00 | – |
| CCCCCCCCCCCCCCCC(=O)NCCO [PALMIDROL] | – | Ki (Cannabinoid receptor 1 [10]): Not Active; Ki (Cannabinoid receptor 1 [2]): Not Active |
